Screens from PubChem.
MC4R barr agon = agonists of human melanocortin 4 receptor (MC4R) beta-arrestin; U2OS MC4R beta-arrestin complementation, luminescence; percent of melanotan II response, DMSO zero; activation, % at 8.9 µM; 360,000 tested, 0.98% active;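 active means activation above a per-plate cutoff, the mean activation of sample wells on that plate plus 3 SD, cut at about 8% in these data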
CSC inhib = cancer stem cell inhibition. cancer stem cell-like cells viability, luminescence. inhibition, % at 7.5 µM. 300,000 tested, 1.1% active; in the data active means inhibition above about 75%; tested in HMLE shEcad cells
Beta apoptosis = beta cell apoptosis inhibition; 300,000 tested, 0.8% active; AID 435005; INS-1E cytokine-induced death, ATP luminescence, 48 h; percent of positive-control rescue, neutral wells zero; protection from apoptosis, % (no concentration beside the values);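 active means Every replicate reaches about 75%, or at least half do and their mean reaches it too, limit read from the data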;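 further: 0% = cytokine-treated negative control wells and 100% = positive control rescue; higher means more ATP so stronger rescue from cytokine killing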
ANO1 block = blocks the mouse calcium-activated chloride channel TMEM16A | Q8BHY3 | HEK293 TMEM16A/YFP iodide influx fluorescence, ionomycin | normalized B-score (activity score, 25-100; higher = stronger inhibition) at 10 µM | 310,000 tested, 1.2% active;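 active means ratio plate-corrected score three or more library SD toward inhibition, starting fluorescence score within five deviations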;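 further: score derived from kinetic fluorescence span divided by baseline fluorescence per well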
Target sequence (Q8BHY3 whole entry, looked up): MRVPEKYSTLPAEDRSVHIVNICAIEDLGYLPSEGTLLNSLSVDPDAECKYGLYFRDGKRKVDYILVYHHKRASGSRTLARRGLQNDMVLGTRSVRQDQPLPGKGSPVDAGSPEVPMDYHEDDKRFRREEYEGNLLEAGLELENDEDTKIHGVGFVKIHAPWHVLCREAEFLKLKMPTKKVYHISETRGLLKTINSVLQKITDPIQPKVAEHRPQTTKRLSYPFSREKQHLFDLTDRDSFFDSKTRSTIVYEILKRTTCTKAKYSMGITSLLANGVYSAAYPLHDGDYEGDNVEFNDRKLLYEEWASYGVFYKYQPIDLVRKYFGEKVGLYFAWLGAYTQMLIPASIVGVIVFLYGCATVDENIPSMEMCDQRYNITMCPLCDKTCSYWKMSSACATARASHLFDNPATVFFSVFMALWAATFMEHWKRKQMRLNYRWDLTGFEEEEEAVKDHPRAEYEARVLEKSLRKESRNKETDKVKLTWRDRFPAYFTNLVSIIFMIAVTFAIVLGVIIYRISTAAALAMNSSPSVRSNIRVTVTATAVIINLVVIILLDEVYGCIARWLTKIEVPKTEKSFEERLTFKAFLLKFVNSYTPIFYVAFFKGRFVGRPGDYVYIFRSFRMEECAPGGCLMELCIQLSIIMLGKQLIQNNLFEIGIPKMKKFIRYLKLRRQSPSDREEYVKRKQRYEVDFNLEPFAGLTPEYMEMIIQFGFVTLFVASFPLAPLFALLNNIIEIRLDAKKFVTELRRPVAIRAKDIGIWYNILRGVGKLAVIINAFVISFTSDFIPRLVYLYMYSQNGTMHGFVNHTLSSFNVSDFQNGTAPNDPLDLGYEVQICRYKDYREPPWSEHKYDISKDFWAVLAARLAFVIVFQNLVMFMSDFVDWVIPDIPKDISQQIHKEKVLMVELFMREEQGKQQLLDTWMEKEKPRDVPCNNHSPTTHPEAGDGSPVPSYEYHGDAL
MC4R antagonist = antagonists of human melanocortin 4 receptor (MC4R). inhibition, % at 6.5 µM. MC4R-expressing cells, MTII-stimulated cAMP, LANCE TR-FRET. 360,000 tested, 0.48% active. P32245;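 active means inhibition above its plate's cutoff, the mean of tested wells on that plate plus 3 SD, cut at about 29% in these data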;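 further: 0% = Melanotan II alone and 100% = Melanotan II plus saturating MCL0020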
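Material: human MC4R-expressing U2OS cells. Probe or stimulus: Melanotan II challenge. Dosing: 6.5 µM single dose. Times: 30-min compound, 1-h challenge, 1-h detection, room temperature. Technique: TR-FRET with Eu-cAMP and labeled anti-cAMP, 671 nm. Replication: singlicate.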
ANO1 activ = activators or potentiators of mouse TMEM16A chloride channel | Q8BHY3 | HEK293 TMEM16A/YFP-H148Q/I152L, iodide quench fluorescence; hits give low values | B-score at 10 µM | 340,000 tested, 0.3% active;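 active means fluorescence-ratio B-score plate-corrected deviation score at least 3 library SD below zero, with starting fluorescence score within 5 deviations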;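 further: channel opened by trigger with iodide after compound preincubation; score built on the fluorescence ratio of max minus min over baseline; more negative score means more quench and so TMEM16A activation or potentiation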
* marks the source's active call; other numbers are inactive results; i = inactive; / = not tested or not shown. Only some compounds are listed: those with a hit (about 3.8% of all), similar ones and a draw of the others.

SMILES | MC4R barr agon | CSC inhib | Beta apoptosis | ANO1 block | MC4R antagonist | ANO1 activ
COc1ccc(C(CNC(=O)c2oc3ccc(OC)cc3c2C)N2CCCC2)cc1 (stereo unspecified) | -4 | 12 | -7 | i | 9 | i
Cc1ccc(NC(=O)C2CCN(S(=O)(=O)c3ccc4c(c3)NC(=O)C(C)S4)CC2)cc1Cl (stereo unspecified) | -1 | 32 | 107* | i | 7 | i
Cc1ccc(NC(=O)c2nc[nH]c2C(=O)NCCCNC(=O)c2[nH]cnc2C(=O)Nc2ccc(C)cc2)cc1 | 0 | 113* | 38 | / | 6 | i
CCOC(=O)C(C(=O)OCC)C(Nc1ccc(Br)cc1)c1ccccc1 (stereo unspecified) | 1 | 75* | -6 | i | 11 | i
O=C(NCc1cccnc1)c1ccc(COc2ccccc2Br)cc1 | 0 | 29 | 19 | i | 1 | i
N#Cc1c(NC(=O)CSc2n[nH]c(Cc3ccccc3)n2)oc(-c2ccccc2)c1-c1ccccc1 | 1 | 102* | / | i | 0 | i
CN(Cc1ccc2nsnc2c1)C(=O)C1CCC(=O)N(CCc2ccccc2)C1 (stereo unspecified) | 1 | / | / | / | -4 | /
O=C(O)CSCC(=O)N(Cc1ccccc1)c1nc(-c2ccccc2)c(-c2ccccc2)s1 | 1 | 1 | -3 | 100* | 12 | i
COc1c(Cl)cc(Cl)cc1C(=O)Nc1ccc(NC(=O)c2cccs2)cc1 | 9.7* | / | / | i | 22 | i
CC1=NN(c2ccccc2)C(=O)/C1=C/c1c(O)n(-c2ccc(F)cc2)[nH]c1=O | -3 | 87* | 3 | i | -2 | i
Cc1ccc(C)c(S(=O)(=O)Nc2ccc(O)c3ccccc23)c1 | -2 | 21 | 99* | i | 6 | i
Cc1ccc(-n2nc3cc(C)c(NC(=S)NC(=O)/C=C/c4ccco4)cc3n2)cc1 | 2 | 0 | -3 | i | 11 | i
COc1ccc(NC(=O)N2CCCC(c3ccccc3)C2)cc1 (stereo unspecified) | -2 | 4 | -6 | i | 1 | i
Cc1cccnc1Nc1nc(-c2ccccn2)cs1 | -4 | 101* | 101* | i | 3 | i
CC[C@]12c3[nH]c4ccc(Cl)cc4c3CCN1C(=O)[C@@H](CC(=O)NCc1ccc(OC)c(OC)c1)C[C@@H]2C(=O)N1CCN(C(=O)c2ccco2)CC1 | -1 | / | / | / | -3 | /
CCCCn1c(N)c(N(C)C(=O)c2cc3c(s2)CCCCC3)c(=O)[nH]c1=O | -2 | -11 | -1 | / | 2 | i
CC(=O)OCC1O[C@@H](O[C@@H]2C[C@H]3C(C)(C)[C@H](OC(C)=O)CC[C@]3(C)[C@H]3CC[C@]45C[C@]4(CC[C@H]5[C@@H](C)C[C@@H](O)[C@H](O)C(C)(C)O)[C@@]32C)[C@H](O)[C@@H](O)[C@@H]1O (stereo partly specified) | / | 102* | 111* | 100* | / | /
Cc1ccc(-c2cc3c(N=O)c4ccccc4c-3n[nH]2)cc1 | 0 | 87* | 49 | i | -9 | i
CCC(ONc1ccccc1C(F)(F)F)(C(=O)NN(C)C)c1ccccc1 (stereo unspecified) | -1 | 40 | -6 | / | -5 | i
Cc1sc2ncnc(N3CCC(C(=O)NNC(=O)COc4ccc(Cl)cc4)CC3)c2c1C | -4 | / | / | / | 8 | i
COc1ccccc1/C=C/C(=O)c1cc(Br)ccc1OC(=O)c1ccco1 | -3 | 3 | 20 | i | 0 | i
CCc1ccc(NC(=O)c2cccnc2)cc1 | -3 | -11 | 27 | i | 8 | i
CC(=O)Nc1ccc(NC2=C/C(=N/S(=O)(=O)c3cccs3)c3ccccc3C2=O)cc1 | -2 | -11 | 101* | i | -6 | i
O=C(N/N=C/c1ccc(F)cc1)c1ccccc1 | -2 | 1 | 1 | i | -7 | i
CCN(CC)C(=O)c1cccc(NC(=O)c2ccccc2OCc2c(C)noc2C)c1 | -3 | -8 | -2 | / | 7 | i
O=C(/C=C/c1ccc(-c2ccccc2)cc1)NCc1cccnc1 | -2 | 14 | 98* | i | -5 | i
O=C(Nc1ccc(Cl)c(Cl)c1)Nc1nnc(CSc2ccccc2)s1 | 0 | 44 | 100* | i | -3 | i
